Assay outcomes (PubChem BioAssay)
Hits are enriched below; roughly 6.4% of the tested compounds scored in any of these assays.
TbMetRS inhib = blocks T. brucei methionyl-tRNA synthetase activity. purified T. brucei MetRS, ATP depletion, Kinase-Glo luminescence. inhibition, % at 11.9 µM. 360,000 compounds, 0.4% hits;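 active means inhibition above a per-plate cutoff of the control wells' mean inhibition plus 3 SD, cut at about 5.5% in these data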
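Dosing: 11.9 µM compound single dose, 0.9% DMSO; Assay system: purified T. brucei MetRS enzyme; Measured by: Kinase-Glo luciferase luminescence reporting remaining unconsumed ATP; Schedule: 15 min plus 2 h at 25 °C.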
NR3A LBD binder = NR3A (human) ligand-binding domain modulation; NR3A LBD differential scanning fluorimetry, Tm shift; 0% = protein alone, 100% = glycine-bound protein; Tm shift relative to glycine control, % at 25 µM; 340,000 compounds, 2.5% hits; AID 1259313;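 active means melting temperature shift of at least 10% of the positive control shift, at one fixed dose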
MPTP inh = blocks calcium-induced mitochondrial swelling. isolated mouse mitochondria, Ca2+ swelling absorbance, 30 min. AID 602449. 360,000 compounds, 1.4% hits. inhibition, % at 10 µM;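 active means inhibition of 50% or more, scaled per plate between neutral and stimulator controls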
EBV gp42 inh = blocks Epstein-Barr virus glycoprotein 42 binding; Q1HVG2; Fluorescence polarization binding assay, mP read-out; inhibition, % (tested at 21.74 µM); 220,000 compounds, 0.42% hits; AID 1085; in the data active means inhibition above about 50%
Target sequence (Q1HVG2 whole entry, looked up): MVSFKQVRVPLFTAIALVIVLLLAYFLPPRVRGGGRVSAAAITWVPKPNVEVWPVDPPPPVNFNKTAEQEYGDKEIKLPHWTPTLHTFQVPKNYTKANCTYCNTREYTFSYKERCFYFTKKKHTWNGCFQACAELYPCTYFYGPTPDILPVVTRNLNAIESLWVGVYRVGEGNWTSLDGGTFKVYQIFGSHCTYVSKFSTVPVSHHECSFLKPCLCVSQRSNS
CHOP inhibitor = CHOP inhibition in unfolded protein response | CHO-K1 CHOP-promoter luciferase, tunicamycin-induced, 15-18 h | inhibition, % at 10 µM | 220,000 compounds, 3.8% hits | AID 2732;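 active means compounds that reduced the stress-induced luciferase reporter signal by more than about 70% of percent inhibition, limit read from the data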
WT yeast gro inh = growth inhibition of WT yeast, mitochondrial fusion screen. mitochondrial fusion phenotypic screen, WT strain. 190,000 compounds, 2.1% hits. AID 1362. inhibition, % at 10 µM; in the data active means inhibition above about 58%; tested in S. cerevisiae
Numbers stand for hits; n = inactive; x = no result shown; ! = repeats disagree.

SMILES | TbMetRS inhib | NR3A LBD binder | MPTP inh | EBV gp42 inh | CHOP inhibitor | WT yeast gro inh
Cc1ccc(NC(=O)COc2ccccc2)c(NC(=O)c2ccccc2C)c1 | n | n | n | x | x | x
O=C(Nc1cc(S(=O)(=O)Nc2ccc(Cl)cc2)ccc1N1CCCCC1)c1ccc(F)cc1Cl | n | 21 | n | n | n | n
Cc1ccc(SCC(=O)NC(=O)NCCC(C)C)c(C)c1 | n | n | n | n | 80.7 | n
Oc1ccc(O)c(-c2cnns2)c1 | n | n | n | n | n | n
C=CCN(CC=C)Cc1nc(N)nc(Nc2ccccc2C)n1 | n | n | n | n | n | n
C[C@H](CO)N1C[C@H](C)[C@@H](CN(C)C(=O)NC2CCCCC2)Oc2ccc(NS(=O)(=O)c3cccs3)cc2C1=O | n | n | n | x | x | x
C=C(C)COc1ccc(-c2[nH]ncc2-c2ccc(OC)cc2)c(O)c1 | n | n | n | n | n | x
Cc1ccccc1/C=N/N1CCN(c2ccccc2)CC1 | n | 12.7 | n | n | n | n
CCC(=O)NNc1nc2c(F)cc(F)cc2s1 | n | n | n | n | n | n
CSc1nc(N(CCO)CCO)c2sc3nc(-c4ccco4)c4c(c3c2n1)CCC4 | n | n | n | 56 | n | n
S=C(Nc1ccccc1Oc1ccccc1)NC1CCCC1 | n | n | n | n | n | 68
CCN(CC)c1ccc2c(Cl)cc(=O)oc2c1 | x | n | x | n | 93.8 | n
CC(C)C(=O)Nc1ccc(NC(=S)NC(=O)c2cc3ccccc3o2)cc1 | n | 17 | n | n | n | n
O=C(/C=C/c1ccccc1[N+](=O)[O-])NCCCn1ccnc1 | n | n | n | n | n | n
COc1ccc(OC)c(NC(=O)NC2(C(F)(F)F)Oc3ccccc3O2)c1 | n | n | n | n | n | n
CC1(C)CNc2cc([N+](=O)[O-])ccc2S1 | n | n | n | n | 85 | n
Cc1cccc(NC(=O)C2C3CCC4C(CCC32)C4(Cl)Cl)c1 (configuration not stated) | n | 12.7 | n | n | 76.0 | n
CCN(Cc1cc2ccccc2[nH]c1=O)S(=O)(=O)c1ccccc1 | n | n | n | n | n | n
COc1ccc(NC(=O)/C=C/c2c(Cl)nc3ccccn23)cc1 | n | 17.4 | n | n | n | n
COc1ccc(N=CC2=C(O)CC(C)(C)CC2=O)cc1OC | n | n | n | n | n | x
Cn1c(=NC(=O)c2cccc([N+](=O)[O-])c2)sc2ccccc21 | n | n | n | n | 73 | n
Cc1nc(NC(=O)c2ccc(F)cc2)sc1C(=O)Nc1ccc2c(c1)CCC2 | n | n | n | n | 81.6 | n
CCc1ccccc1N(C)C(=O)CCc1nc(-c2ccc(C)cc2)no1 | n | n | n | n | 77 | n
O=c1ccc(-c2nc3ccccc3n2Cc2ccccc2Cl)c[nH]1 | n | n | n | n | n | n
CCOC(=O)Cc1csc(NC(=O)Nc2ccc(C)cc2)n1 | n | 14 | n | n | n | x
SMILES | TbMetRS inhib | NR3A LBD binder | MPTP inh | EBV gp42 inh | CHOP inhibitor | WT yeast gro inh
CCOC(=O)CSc1nc2ccc(NC(C)=O)cc2s1 | n | n | n | n | 90 | n
C=CCC(C)(NCc1ccccc1)c1ccc(C)cc1 (configuration not stated) | n | n | n | n | 75.2 | n
Cc1ccc2c(c1)C(=O)CC1(CCC(C(C)(C)C)CC1)O2 (configuration not stated) | n | n | n | n | n | x
Clc1ccccc1Cn1c(/C=C/c2ccco2)nc2ccccc21 | n | n | n | n | n | 78.1
Nc1ccc(C(=O)N/N=C\c2ccc(OC(=O)c3ccccc3Cl)cc2)cc1 | n | n | n | x | x | x
COc1ccc(-c2nnc(N3CCC(C)CC3)c3ccccc23)cc1 | n | n | n | n | 85.4 | n
Nc1sc2c(c1C(=O)c1ccccc1)CCCC2 | n | n | n | n | n | n
Cc1ccc(S(=O)(=O)n2cnc3cc([N+](=O)[O-])ccc32)c(C)c1 | n | n | n | n | n | n
Cc1cccc(N2CCN(S(=O)(=O)c3cccc4nonc34)CC2)c1C | n | n | n | n | 72.8 | n
C#Cc1ccc(C(=O)Nc2ccc(N3CCC(C)CC3)c(C(N)=O)c2)cc1 | n | 27 | n | n | n | n
CCC(C)(C)NC(=O)C(c1cccn1C)N(C(=O)Cn1nnc2ccccc21)c1ccc(OC)cc1 (configuration not stated) | n | 10.7 | n | n | n | n
CCC(=O)c1ccc(OCC(=O)Nc2ccccc2C(=O)NC2CC2)cc1 | n | n | n | x | x | x
COC(=O)Nc1ccc(Cn2cc(C(F)(F)F)ccc2=O)cc1 | n | n | n | n | n | n
COc1ccc(OC)c(/C=N/NC(=O)c2cc3c(OC)cc(OC)cc3[nH]2)c1 | n | n | n | n | n | x
O=c1c(N=Nc2ccc(O)cc2)c(-c2ccccc2)[nH]n1-c1ccc([N+](=O)[O-])cc1 | n | n | n | n | n | n
N#Cc1cccc(NC(=O)CSc2nnc(-c3n[nH]c4ccccc34)o2)c1 | n | 70.8 | n | n | n | n
O=C(NC(=S)NNC(=O)c1cc2ccccc2cc1O)c1ccco1 | n | 11 | n | n | n | n
Cc1ccc2c(c1)/C(=N/OS(=O)(=O)c1ccccc1)CCS2 | n | n | n | x | x | x
COc1ccc(Nc2nc3ccccc3nc2NS(=O)(=O)c2ccc(NC(C)=O)cc2)cc1 | n | 12 | n | n | n | x
COc1cccc(C2c3c(-c4cc(Cl)c(C)cc4O)n[nH]c3C(=O)N2Cc2cccnc2)c1 (configuration not stated) | n | n | n | n | 75 | n
Cc1cccc(-c2cc3nc4c(c(N5CCOCC5)n3n2)CCCC4)c1 | n | n | n | n | n | 69.3
O=c1oc2ccccc2cc1-c1cn2ccccc2n1 | n | n | n | n | 94.8 | n
O=C(NCCc1c[nH]c2ccccc12)Nc1cccc2ccccc12 | n | 18 | n | n | n | n
Cc1ccc(Cl)cc1N1CCN(CC(=O)Nc2ccc(CN3CCCCC3)cc2)CC1 | n | n | n | n | n | n
Cc1cc(-c2nnc(SCC(=O)c3ccc(Cl)cc3)o2)no1 | n | n | n | n | n | n
SMILES | TbMetRS inhib | NR3A LBD binder | MPTP inh | EBV gp42 inh | CHOP inhibitor | WT yeast gro inh
Cc1nonc1NC(=O)CSc1nc2c(C)cccc2cc1C#N | n | n | n | n | n | n
COc1cccc2sc(=NC(=O)CCS(=O)(=O)c3ccc(C)cc3)n(C)c12 | n | n | n | x | x | x
COc1ccc(NC(=S)NCCc2c[nH]c3ccccc23)cc1 | n | 26 | n | n | n | n
c1ccc(-n2nnnc2NCCc2c[nH]c3ccccc23)cc1 | n | 12 | n | n | n | n
Oc1cccc(-c2nnc(-c3cccc(O)c3)nn2)c1 | n | n | n | x | x | x
Cc1c(C)c2ccc(OCC(=O)NCCCn3ccnc3)c(C)c2oc1=O | n | n | n | x | x | x
COC(=O)C1=C(O)/C(=C/c2ccc(OCC(=O)Nc3ccc(OC)cc3)cc2)N=C1C | n | x | n | x | x | x
CN(C)c1ccc(/C=C/c2cccc[n+]2[O-])cc1 | n | n | n | n | n | x
